Experimental data collected from several papers.
Lines come from different studies, so protocols differ. pIC50: −log10 of the molar value.
DPP4: Dipeptidyl peptidase 4 (DPP4, Homo sapiens, UniProt P27487)
SLC22A13: SLC22A13 (Homo sapiens, UniProt Q9Y226)
CYP2C9: Cytochrome P450 2C9 (CYP2C9, Homo sapiens, UniProt P11712)

Cn1c(=O)cc(N2CCC(N)CC2)n(Cc2nc3ccccc3c(=O)n2-c2ccc(F)cc2)c1=O  pIC50 (DPP4; enzyme activity, inhibitor): 4.20
Nc1ncnc2c1ncn2[C@@H]1O[C@H](CO)[C@@H](O)[C@H]1O  pIC50 (SLC22A13; transporter uptake, inhibitor, radiometric; oocytes): < 2.30
CN(C)c1ncnc2c1ncn2[C@@H]1O[C@H](CCl)[C@@H](NC(=O)[C@@H](CSC(c2ccccc2)c2ccccc2)NC(=O)OC(C)(C)C)[C@H]1O  pIC50 (Aminopeptidase N (ANPEP, Homo sapiens, UniProt P15144); enzyme activity, inhibitor, fluorescence): < 4.00
Cn1nc2c(=O)n(C3CC3)ccc2c1[C@](O)(c1cnc(C(F)(F)F)c(Cl)c1)C(F)(F)F  pIC50 (CYP2C9; enzyme activity, inhibitor; human, liver microsomes; pH 7.4): < 4.70
COc1cc(O)c2c(c1)C(=O)c1cc(C)cc(O)c1C2=O  pIC50 (CYP2C9; enzyme activity, inhibitor; human, liver microsomes; pH 7.4): 5.13
CCCCNC(=O)N[C@H]1CSCc2cc(CSCCNC(=O)CN3CCN(CC(=O)O)CCN(CC(=O)O)CC3)cc(c2)CSC[C@@H](C(=O)O)NC(=O)[C@H](Cc2ccccc2)NC(=O)[C@H](CCC(N)=O)NC(=O)[C@H]([C@@H](C)O)NC(=O)[C@@H]2CCCN2C(=O)[C@@H]2CCCN2C1=O  pIC50 (Prolyl endopeptidase FAP (FAP, Homo sapiens, UniProt Q12884); ligand displacement, radioligand): 7.50
Cc1ccc(-n2c(Cn3c(N4CCC(N)CC4)cc(=O)n(C)c3=O)nc3ccccc3c2=O)cc1  pIC50 (DPP4; enzyme activity, inhibitor): < 4.00
Cn1c(=O)c2c(ncn2C)n(C)c1=O  pIC50 (SLC22A13; transporter uptake, inhibitor, radiometric; oocytes): < 2.70
Cn1c(=O)cc(N2CCC(N)CC2)n(Cc2nc3ccc(Br)cc3c(=O)n2-c2ccc(F)cc2)c1=O  pIC50 (DPP4; enzyme activity, inhibitor): 4.35
N#C[C@@]12C[C@@H]1[C@@H](n1cnc3c(N[C@@H](C4CCC4)C4CC4)nc(I)nc31)[C@H](O)[C@@H]2O  pIC50 (CYP2C9; enzyme activity, inhibitor): 5.06
CC[C@@](N)(c1cnc(C(F)(F)F)c(Cl)c1)c1c2ncn(C3CC3)c(=O)c2nn1C  pIC50 (Cytochrome P450 2C8 (CYP2C8, Homo sapiens, UniProt P10632); enzyme activity, inhibitor; human, liver microsomes; pH 7.4): < 4.70
Cn1c(=O)cc(N2CCC(N)CC2)n(Cc2nc3ccccc3c(=O)n2-c2ccccc2)c1=O  pIC50 (DPP4; enzyme activity, inhibitor): < 4.00
CC(=O)N[C@H]1Cc2ccc(cc2)OC/C=C/C[C@@H](C(=O)N[C@@H](CCCNC(=N)N)C(=O)c2nc3ccccc3s2)NC(=O)[C@H](CC(C)C)NC1=O  pIC50 (Hepatocyte growth factor activator serine protease (Homo sapiens, UniProt Q04756); enzyme activity, inhibitor, fluorescence; with preincubation): 7.28
Cn1c(=O)cc(N2CCC(N)CC2)n(Cc2nc3ccccc3c(=O)n2-c2cccc(C(F)(F)F)c2)c1=O  pIC50 (DPP4; enzyme activity, inhibitor): 4.24
CC1(CN)CCN(c2cnc3c(Sc4ccncc4Cl)n[nH]c3n2)CC1  pIC50 (Tyrosine-protein phosphatase non-receptor type 6 (PTPN6, Homo sapiens, UniProt P29350); enzyme activity, inhibitor): < 4.00
